Experimental data reported in ChEMBL document CHEMBL3603808, “Discovery and structure of a new inhibitor scaffold of the autophagy initiating kinase ULK1” (Bioorg Med Chem, 2015).

Legend:
[1] = molecular target: T1, Serine/threonine-protein kinase ULK2 (Homo sapiens, UniProt Q8IYT8); assay: Inhibition of SUMO-tagged ULK2 (unknown origin) kinase domain expressed in KRX cells using [32P]-gamma-ATP and myelin basic protein substrate incubated for 7 mins; type: single protein
T1 sequence (Q8IYT8 whole entry): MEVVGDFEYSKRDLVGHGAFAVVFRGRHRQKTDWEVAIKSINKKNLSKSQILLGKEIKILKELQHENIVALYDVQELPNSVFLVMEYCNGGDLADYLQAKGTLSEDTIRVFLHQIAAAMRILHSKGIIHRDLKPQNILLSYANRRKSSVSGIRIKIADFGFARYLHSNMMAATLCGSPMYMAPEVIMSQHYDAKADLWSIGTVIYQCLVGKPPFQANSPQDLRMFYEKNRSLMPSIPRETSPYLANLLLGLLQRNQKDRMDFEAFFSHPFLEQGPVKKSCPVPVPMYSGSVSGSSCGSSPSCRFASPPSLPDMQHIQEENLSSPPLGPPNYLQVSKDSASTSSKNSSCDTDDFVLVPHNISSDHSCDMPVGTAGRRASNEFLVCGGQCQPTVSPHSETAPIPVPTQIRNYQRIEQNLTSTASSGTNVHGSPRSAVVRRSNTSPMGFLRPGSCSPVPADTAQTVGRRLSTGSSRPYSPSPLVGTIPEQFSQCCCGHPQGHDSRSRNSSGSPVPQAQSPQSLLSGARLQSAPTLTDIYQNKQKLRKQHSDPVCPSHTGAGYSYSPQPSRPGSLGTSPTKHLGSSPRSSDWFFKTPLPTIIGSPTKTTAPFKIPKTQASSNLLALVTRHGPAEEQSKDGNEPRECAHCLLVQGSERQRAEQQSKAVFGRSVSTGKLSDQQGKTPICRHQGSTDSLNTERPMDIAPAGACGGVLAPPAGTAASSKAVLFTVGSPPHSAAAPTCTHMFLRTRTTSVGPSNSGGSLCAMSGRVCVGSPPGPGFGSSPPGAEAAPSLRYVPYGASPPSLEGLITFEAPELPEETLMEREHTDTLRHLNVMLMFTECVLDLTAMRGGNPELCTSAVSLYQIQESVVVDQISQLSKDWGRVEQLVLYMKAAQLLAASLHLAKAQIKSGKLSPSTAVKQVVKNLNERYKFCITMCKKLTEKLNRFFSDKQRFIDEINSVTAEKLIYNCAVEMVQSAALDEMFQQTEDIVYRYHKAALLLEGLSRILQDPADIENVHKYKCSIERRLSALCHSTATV
Outline: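 Enzyme at 5 nM with 50 µM cold ATP, 0.05 µCi/µl 32P-γ-ATP and 20 µM myelin basic protein as substrate. Reactions were spotted onto nitrocellulose, washed three times in 1% phosphoric acid, dried and imaged by phosphorimager. IC50 from curve fitting; duplicate.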

[2] = molecular target: Mitogen-activated protein kinase kinase kinase 7 (Homo sapiens) (UniProt O43318); assay: Inhibition of TAK1 (unknown origin) at 2 uM by radioactive filter-binding assay
Outline: (§1)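 Panel profiling of one compound against 50 kinases, carried out in duplicate at the International Centre for Protein Kinase Profiling. Radioactive filter-binding format.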

[3] = molecular target: Serine/threonine-protein kinase TBK1 (Homo sapiens) (UniProt Q9UHD2); assay: Inhibition of TBK1 (unknown origin) at 2 uM by radioactive filter-binding assay; outline: as §1
[4] = molecular target: Vascular endothelial growth factor receptor (Homo sapiens) (UniProt P17948+P35916+P35968); assay: Inhibition of VEGFR (unknown origin) at 2 uM by radioactive filter-binding assay; type: protein assay; outline: as §1
[5] = molecular target: Tyrosine-protein kinase SYK (Homo sapiens) (UniProt P43405); assay: Inhibition of SYK (unknown origin) at 2 uM by radioactive filter-binding assay; outline: as §1
[6] = molecular target: T2, 3-phosphoinositide-dependent protein kinase 1 (Homo sapiens, UniProt O15530); assay: Inhibition of recombinant PDK1 (unknown origin) using PDK1tide substrate incubated for 7 mins
T2 sequence (O15530 whole entry): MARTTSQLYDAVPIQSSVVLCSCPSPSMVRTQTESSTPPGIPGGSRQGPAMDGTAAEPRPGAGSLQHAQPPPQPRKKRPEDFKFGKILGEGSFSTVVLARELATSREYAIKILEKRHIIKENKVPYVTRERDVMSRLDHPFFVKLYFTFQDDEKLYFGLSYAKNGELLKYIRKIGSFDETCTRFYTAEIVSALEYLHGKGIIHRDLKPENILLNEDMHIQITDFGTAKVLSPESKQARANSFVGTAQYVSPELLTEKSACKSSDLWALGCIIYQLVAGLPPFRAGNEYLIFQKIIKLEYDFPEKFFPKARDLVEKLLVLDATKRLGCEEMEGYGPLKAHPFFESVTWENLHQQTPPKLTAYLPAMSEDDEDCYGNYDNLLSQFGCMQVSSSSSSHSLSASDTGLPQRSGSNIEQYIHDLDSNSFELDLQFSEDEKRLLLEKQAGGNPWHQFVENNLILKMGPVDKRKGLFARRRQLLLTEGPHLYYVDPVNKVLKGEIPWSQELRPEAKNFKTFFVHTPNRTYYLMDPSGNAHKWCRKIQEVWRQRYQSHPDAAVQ
Outline: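 Recombinant PDK1 at 5 nM with 50 µM synthetic PDK1tide in 50 mM HEPES pH 7.5, 10 mM MgCl2, 1 mg/ml BSA, 0.02% Triton-X and 50 µM DTT. Stopped after 7 min by spotting onto nitrocellulose, washed three times in 1% phosphoric acid and phosphorimaged. IC50 from curve fitting; duplicate.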

[7] = molecular target: Serine/threonine-protein kinase D1 (Homo sapiens) (UniProt Q15139); assay: Inhibition of PKD1 (unknown origin) at 2 uM by radioactive filter-binding assay; outline: as §1
[8] = molecular target: Mitogen-activated protein kinase kinase kinase 7 (Homo sapiens) (UniProt O43318); assay: Inhibition of TAK1 (unknown origin) at 250 nM by radioactive filter-binding assay; outline: as §1
[9] = molecular target: Mitogen-activated protein kinase kinase kinase 11 (Homo sapiens) (UniProt Q16584); assay: Inhibition of MLK3 (unknown origin) at 250 nM by radioactive filter-binding assay; outline: as §1
[10] = molecular target: High affinity nerve growth factor receptor (Homo sapiens) (UniProt P04629); assay: Inhibition of TRKA (unknown origin) at 250 nM by radioactive filter-binding assay; outline: as §1
[11] = molecular target: Calcium/calmodulin-dependent protein kinase kinase 2 (Homo sapiens) (UniProt Q96RR4); assay: Inhibition of CAMKKB (unknown origin) at 250 nM by radioactive filter-binding assay; outline: as §1
[12] = molecular target: Serine/threonine-protein kinase Sgk1 (Homo sapiens) (UniProt O00141); assay: Inhibition of SGK1 (unknown origin) at 250 nM by radioactive filter-binding assay; outline: as §1
[13] = molecular target: Receptor-interacting serine/threonine-protein kinase 2 (Homo sapiens) (UniProt O43353); assay: Inhibition of RIPK2 (unknown origin) at 250 nM by radioactive filter-binding assay; outline: as §1
[14] = molecular target: Interleukin-1 receptor-associated kinase 4 (Homo sapiens) (UniProt Q9NWZ3); assay: Inhibition of IRAK4 (unknown origin) at 250 nM by radioactive filter-binding assay; outline: as §1
Sequence of Interleukin-1 receptor-associated kinase 4 (Homo sapiens) (Q9NWZ3 whole entry): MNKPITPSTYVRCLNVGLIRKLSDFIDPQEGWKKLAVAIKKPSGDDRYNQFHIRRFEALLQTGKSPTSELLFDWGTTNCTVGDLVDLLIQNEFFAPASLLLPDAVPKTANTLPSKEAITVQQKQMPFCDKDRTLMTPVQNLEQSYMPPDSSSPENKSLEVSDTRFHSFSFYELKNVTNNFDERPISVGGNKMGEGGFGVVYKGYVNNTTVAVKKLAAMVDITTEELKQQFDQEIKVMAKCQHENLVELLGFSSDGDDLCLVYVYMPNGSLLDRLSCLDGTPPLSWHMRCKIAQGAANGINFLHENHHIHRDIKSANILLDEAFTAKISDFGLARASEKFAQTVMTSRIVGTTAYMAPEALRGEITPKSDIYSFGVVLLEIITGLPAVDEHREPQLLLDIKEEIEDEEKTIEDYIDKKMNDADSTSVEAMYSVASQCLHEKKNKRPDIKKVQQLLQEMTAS

Sequence of Mitogen-activated protein kinase kinase kinase 7 (Homo sapiens) (O43318 whole entry): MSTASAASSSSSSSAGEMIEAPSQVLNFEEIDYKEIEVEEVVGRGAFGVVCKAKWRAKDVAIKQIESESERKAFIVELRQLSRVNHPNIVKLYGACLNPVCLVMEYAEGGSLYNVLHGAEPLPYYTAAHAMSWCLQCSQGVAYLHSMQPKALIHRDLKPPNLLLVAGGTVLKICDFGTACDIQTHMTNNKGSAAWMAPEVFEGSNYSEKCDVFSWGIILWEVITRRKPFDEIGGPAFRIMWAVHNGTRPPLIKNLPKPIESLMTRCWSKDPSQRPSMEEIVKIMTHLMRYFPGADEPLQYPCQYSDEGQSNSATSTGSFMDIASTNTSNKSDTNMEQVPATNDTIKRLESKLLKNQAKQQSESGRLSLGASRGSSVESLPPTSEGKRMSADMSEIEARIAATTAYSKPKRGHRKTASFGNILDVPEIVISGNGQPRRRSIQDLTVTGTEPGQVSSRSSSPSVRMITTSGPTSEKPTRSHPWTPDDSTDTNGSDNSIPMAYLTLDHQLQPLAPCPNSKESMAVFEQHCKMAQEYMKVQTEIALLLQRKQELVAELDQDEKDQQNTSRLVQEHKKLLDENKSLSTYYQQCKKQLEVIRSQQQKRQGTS
Sequence of Receptor-interacting serine/threonine-protein kinase 2 (Homo sapiens) (O43353 whole entry): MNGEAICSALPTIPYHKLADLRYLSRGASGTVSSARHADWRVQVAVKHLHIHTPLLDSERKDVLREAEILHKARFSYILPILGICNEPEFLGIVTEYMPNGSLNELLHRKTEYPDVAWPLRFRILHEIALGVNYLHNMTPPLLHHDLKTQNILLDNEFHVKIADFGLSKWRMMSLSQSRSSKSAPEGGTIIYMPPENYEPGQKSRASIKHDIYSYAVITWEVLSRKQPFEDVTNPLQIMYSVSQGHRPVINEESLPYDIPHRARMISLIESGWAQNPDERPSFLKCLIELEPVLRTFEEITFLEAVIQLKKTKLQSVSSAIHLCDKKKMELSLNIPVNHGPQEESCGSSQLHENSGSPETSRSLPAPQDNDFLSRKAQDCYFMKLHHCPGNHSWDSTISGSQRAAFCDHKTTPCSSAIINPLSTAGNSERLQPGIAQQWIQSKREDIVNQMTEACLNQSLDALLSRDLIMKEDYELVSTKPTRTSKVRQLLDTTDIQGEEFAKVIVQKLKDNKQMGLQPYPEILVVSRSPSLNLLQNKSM
Sequence of Serine/threonine-protein kinase Sgk1 (Homo sapiens) (O00141 whole entry): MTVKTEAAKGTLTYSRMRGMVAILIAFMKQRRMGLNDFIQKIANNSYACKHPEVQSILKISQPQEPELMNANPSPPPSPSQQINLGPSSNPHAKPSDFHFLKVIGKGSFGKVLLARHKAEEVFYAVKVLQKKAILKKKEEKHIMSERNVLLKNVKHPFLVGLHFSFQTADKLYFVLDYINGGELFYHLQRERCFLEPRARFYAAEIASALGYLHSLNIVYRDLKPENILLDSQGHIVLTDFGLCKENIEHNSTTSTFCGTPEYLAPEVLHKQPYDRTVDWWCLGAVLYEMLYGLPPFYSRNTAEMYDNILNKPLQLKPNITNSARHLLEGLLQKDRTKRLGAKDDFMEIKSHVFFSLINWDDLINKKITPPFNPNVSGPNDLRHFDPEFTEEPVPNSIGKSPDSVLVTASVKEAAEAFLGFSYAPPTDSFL
Sequence of Calcium/calmodulin-dependent protein kinase kinase 2 (Homo sapiens) (Q96RR4 2-588 limits assumed): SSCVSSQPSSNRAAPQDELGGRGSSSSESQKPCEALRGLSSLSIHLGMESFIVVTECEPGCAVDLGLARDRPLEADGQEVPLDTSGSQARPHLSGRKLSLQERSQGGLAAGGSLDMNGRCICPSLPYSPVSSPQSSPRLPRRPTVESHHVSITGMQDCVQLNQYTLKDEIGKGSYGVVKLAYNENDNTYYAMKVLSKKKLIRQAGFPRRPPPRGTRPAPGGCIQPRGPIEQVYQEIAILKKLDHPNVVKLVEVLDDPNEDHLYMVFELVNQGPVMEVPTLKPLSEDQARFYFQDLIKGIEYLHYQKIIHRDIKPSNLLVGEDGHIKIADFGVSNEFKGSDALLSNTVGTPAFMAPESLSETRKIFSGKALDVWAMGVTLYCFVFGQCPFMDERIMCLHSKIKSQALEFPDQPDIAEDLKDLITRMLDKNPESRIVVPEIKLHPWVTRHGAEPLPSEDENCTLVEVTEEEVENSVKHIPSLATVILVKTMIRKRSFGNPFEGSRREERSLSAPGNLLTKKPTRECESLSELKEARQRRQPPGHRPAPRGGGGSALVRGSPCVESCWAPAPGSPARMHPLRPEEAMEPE
Sequence of Serine/threonine-protein kinase TBK1 (Homo sapiens) (Q9UHD2 whole entry): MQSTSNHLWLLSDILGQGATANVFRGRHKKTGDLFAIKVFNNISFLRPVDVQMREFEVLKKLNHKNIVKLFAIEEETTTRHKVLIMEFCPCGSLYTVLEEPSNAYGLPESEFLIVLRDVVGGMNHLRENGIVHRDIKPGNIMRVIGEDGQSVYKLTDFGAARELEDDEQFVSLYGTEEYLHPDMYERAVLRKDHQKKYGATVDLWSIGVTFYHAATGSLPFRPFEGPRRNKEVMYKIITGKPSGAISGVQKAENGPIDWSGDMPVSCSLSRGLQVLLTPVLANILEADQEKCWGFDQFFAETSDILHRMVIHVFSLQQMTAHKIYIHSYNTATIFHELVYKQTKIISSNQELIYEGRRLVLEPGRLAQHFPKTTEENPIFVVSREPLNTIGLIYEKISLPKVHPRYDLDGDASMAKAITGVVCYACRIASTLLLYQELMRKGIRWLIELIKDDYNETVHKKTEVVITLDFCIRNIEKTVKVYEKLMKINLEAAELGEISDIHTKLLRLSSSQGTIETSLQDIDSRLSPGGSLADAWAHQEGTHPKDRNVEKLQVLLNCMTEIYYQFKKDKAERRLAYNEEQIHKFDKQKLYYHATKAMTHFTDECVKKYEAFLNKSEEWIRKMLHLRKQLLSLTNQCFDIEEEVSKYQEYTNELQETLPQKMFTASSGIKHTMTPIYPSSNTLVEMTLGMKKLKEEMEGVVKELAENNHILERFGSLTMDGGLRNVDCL
Sequence of Serine/threonine-protein kinase D1 (Homo sapiens) (Q15139 whole entry): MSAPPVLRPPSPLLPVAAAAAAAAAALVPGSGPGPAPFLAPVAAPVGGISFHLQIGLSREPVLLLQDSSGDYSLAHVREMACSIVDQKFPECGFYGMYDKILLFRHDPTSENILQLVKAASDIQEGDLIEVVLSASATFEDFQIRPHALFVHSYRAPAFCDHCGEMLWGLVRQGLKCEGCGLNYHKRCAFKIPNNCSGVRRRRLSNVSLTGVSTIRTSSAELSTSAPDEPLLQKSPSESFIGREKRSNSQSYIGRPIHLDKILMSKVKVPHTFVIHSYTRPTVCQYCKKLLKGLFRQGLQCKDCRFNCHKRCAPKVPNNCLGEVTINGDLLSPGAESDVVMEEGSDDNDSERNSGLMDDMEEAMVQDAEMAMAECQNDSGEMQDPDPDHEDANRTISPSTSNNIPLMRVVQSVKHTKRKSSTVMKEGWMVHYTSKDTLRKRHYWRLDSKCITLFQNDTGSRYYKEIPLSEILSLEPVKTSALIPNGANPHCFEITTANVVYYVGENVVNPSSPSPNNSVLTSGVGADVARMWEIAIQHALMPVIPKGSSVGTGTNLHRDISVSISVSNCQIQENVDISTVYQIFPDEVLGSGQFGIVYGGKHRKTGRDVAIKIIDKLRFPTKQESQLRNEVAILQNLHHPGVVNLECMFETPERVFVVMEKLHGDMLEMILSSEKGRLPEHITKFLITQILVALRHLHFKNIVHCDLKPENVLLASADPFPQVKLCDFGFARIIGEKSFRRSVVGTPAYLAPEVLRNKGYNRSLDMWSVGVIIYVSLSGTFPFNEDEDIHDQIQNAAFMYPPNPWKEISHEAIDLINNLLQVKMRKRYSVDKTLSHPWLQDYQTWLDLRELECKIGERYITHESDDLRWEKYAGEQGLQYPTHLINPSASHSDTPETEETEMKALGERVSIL
Sequence of High affinity nerve growth factor receptor (Homo sapiens) (P04629 33-796 limits assumed): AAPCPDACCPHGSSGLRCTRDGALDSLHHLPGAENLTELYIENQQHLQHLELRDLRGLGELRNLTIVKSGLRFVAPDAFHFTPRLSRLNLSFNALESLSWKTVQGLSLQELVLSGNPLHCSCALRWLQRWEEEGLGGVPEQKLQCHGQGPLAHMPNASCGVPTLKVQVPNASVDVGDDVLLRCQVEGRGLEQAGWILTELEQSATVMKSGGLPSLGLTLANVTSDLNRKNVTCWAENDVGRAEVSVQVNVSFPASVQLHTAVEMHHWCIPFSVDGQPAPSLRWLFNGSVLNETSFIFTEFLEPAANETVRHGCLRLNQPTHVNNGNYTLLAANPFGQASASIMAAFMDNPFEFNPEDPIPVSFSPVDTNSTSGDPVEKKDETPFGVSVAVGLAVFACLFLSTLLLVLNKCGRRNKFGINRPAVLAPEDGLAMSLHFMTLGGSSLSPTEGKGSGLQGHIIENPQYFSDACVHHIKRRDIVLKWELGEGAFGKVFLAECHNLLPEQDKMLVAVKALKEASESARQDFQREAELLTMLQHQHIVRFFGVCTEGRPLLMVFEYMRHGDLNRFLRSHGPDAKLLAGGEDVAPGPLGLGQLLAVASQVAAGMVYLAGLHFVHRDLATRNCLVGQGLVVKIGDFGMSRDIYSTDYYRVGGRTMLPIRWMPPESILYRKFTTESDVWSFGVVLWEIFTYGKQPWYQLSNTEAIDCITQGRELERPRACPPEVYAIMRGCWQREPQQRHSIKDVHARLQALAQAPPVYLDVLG

Row | SMILES | IC50 [1] | inhibition [2] | inhibition [3] | inhibition [4] | inhibition [5] | IC50 [6] | inhibition [7] | inhibition [8] | inhibition [9] | inhibition [10] | inhibition [11] | inhibition [12] | inhibition [13] | inhibition [14]
1 | NCCCNc1nc(Nc2cccc(NC(=O)N3CCCC3)c2)ncc1I | 0.36 µM | > 80% | > 80% | > 80% | > 80% | 0.71 µM | > 80% |  |  |  |  |  |  | 
2 | c1ccc2c(Nc3cc(C4CCC4)[nH]n3)nc(Nc3ccc4[nH]cnc4c3)nc2c1 | 0.013 µM |  |  |  |  | 0.42 µM |  | > 80% | > 80% | > 80% | > 80% | > 80% | > 80% | > 80%
